Assay results: ChEMBL document CHEMBL1146566, “Antioxidant chalcone glycosides and flavanones from Maclura (Chlorophora) tinctoria” (J Nat Prod, 2003)
Active and inactive are the calls of the source. The calls are words filed in the database; no cut-off is given here.

Columns and labels:
[1] = Antioxidant activity assessed as autoxidation of linoleic acid by beta-carotene autoxidation assay; format: functional
Summary of the method: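 Linoleic acid (20 mg), Tween 20 (200 mg) and β-carotene (2 mg in 10 mL CHCl3) mixed, CHCl3 removed, 50 mL oxygen-saturated water added. Samples oxidised at 50 °C for 3 h, A470 read at intervals. AA = [1 − (A0 − At)/(A00 − A0t)] × 100 versus no-compound control, reported at 60 and 120 min; BHT as control substance.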

[2] = Antioxidant activity assessed as trolox equivalents of ABTS radical scavenging activity by TEAC assay; format: functional
Summary of the method: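 ABTS radical cation made from 7 mM ABTS and 2.45 mM potassium persulfate, 12 h dark at room temperature, diluted in PBS pH 7.4 to A734 0.70, equilibrated at 30 °C. Samples in methanol at 0.3–2 mM stock levels, 10 μL plus 1 mL ABTS. % inhibition of A734 versus methanol blank plotted against concentration, in triplicate. TEAC = Trolox concentration equivalent to 1 mM compound; quercetin as reference.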

Structure (SMILES)	Activity [1]	Activity [2] [mM]
O=C(/C=C/c1ccc(O)cc1)O[C@H]1[C@H](Oc2ccc(C(=O)/C=C/c3ccc(O)cc3)c(O)c2O)O[C@H](CO)[C@@H](O)[C@@H]1O	Active	1.93
O=C1C[C@@H](c2ccc(O[C@@H]3O[C@H](CO)[C@@H](O)[C@H](O)[C@H]3O)cc2)Oc2cc(O)cc(O)c21		0.782
O=c1c(O)c(-c2ccc(O)c(O)c2)oc2cc(O)cc(O)c12		2.6
CC(=O)O[C@H]1[C@H](Oc2ccc(C(=O)/C=C/c3ccc(O)cc3)c(O)c2O)O[C@H](COC(=O)/C=C/c2ccccc2)[C@@H](O)[C@@H]1O	Active	1.6
CC(=O)OC[C@H]1O[C@@H](Oc2ccc(C(=O)/C=C/c3ccc(O)cc3)c(O)c2O)[C@H](OC(=O)/C=C/c2ccc(O)cc2)[C@@H](O)[C@@H]1O	Active	1.71
O=C1C[C@@H](c2ccc(O)c(O)c2)Oc2cc(O[C@@H]3O[C@H](CO)[C@@H](O)[C@H](O)[C@H]3O)cc(O)c21		1.26
O=C1C[C@@H](c2ccc(O)cc2)Oc2cc(O)cc(O)c21		0.77
CC(C)=CCc1c(O[C@@H]2O[C@H](CO)[C@@H](O)[C@H](O)[C@H]2O)ccc(C(=O)/C=C/c2ccc(O)cc2)c1O	Active	2.26
